Source: ChEMBL document CHEMBL1926589, “2-Anilinonicotinyl linked 2-aminobenzothiazoles and [1,2,4]triazolo[1,5-b] [1,2,4]benzothiadiazine conjugates as potential mitochondrial apoptotic inducers” (Bioorg Med Chem, 2011)
Activity calls are given as the source filed them. The calls are words filed in the database; no cut-off is given here.

Key:
SK-N-SH = test: Growth inhibition of human SK-N-SH cells at 10 uM by sulforhodamine B assay; format: functional; settings: read-out: GI
How it was run: (§1)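 Single-dose 10 µM screen by sulforhodamine B assay, reported as percent inhibition of cell proliferation. Cells grown in medium with 10% heat-inactivated FBS at 37 °C, 5% CO2, and treated at about 70% confluence or in log phase. Compounds dissolved in DMSO; controls received vehicle (<0.5% v/v).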

HeLa = test: Induction of apoptosis in human HeLa cells assessed as DNA ladder formation at 10 uM after 24 hrs by agarose gel electrophoresis; format: functional, cell-based
How it was run: (§2)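 Cells treated 24 h, then 2 x 10^6 cells lysed (Triton X-100 buffer, pH 8.0) with RNase at 37 °C for 90 min and proteinase-K at 50 °C for 1 h. DNA phenol/chloroform-extracted and ethanol-precipitated, then run on 1.8% agarose at 50 V for 1.5 h in TAE. Ladders viewed under UV.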

HL-60 [1] = test: Cell cycle arrest in human HL60 cells assessed as accumulation at G1 phase at 1 uM after 24 hrs using propidium iodide staining by flow cytometry; format: functional, cell-based
How it was run: (§3)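 HL-60 cells (1 x 10^5 per 1.5 mL) treated 24 h, then fixed in 70% cold ethanol at −20 °C overnight. RNase digestion (400 µg/ml) at 37 °C for 45 min, then propidium iodide (10 µg/ml) for 30 min. Flow cytometry on 10,000 events, FL2-A vs FL2-W, with doublet discrimination. Sub-G0 (hypodiploid) peak taken as apoptotic cells. Mean ± SD of three independent experiments.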

HL-60 [2] = test: Inhibition of NF-kappaB expression in human HL60 cells at 1 uM after 24 hrs by Western blotting; format: functional, cell-based
How it was run: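 HL-60 cells treated 24 h and lysed in RIPA buffer on ice; protein measured by Bradford against a BSA standard. 50 µg resolved by SDS-PAGE and transferred to PVDF, blocked in 5% milk/TBST, then primary antibodies 1:1000 for 2 h and HRP secondary 1:1000 for 1 h. ECL detection with β-actin as loading control; bands quantified by densitometry.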

HL-60 [3] = test: Induction of apoptosis in human HL60 cells assessed as increase of reactive oxygen species level at 1 uM after 24 hrs using DCFH-DA fluorescent dye based flow cytometric analysis relative to control; format: functional
How it was run: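 HL-60 cells (1 x 10^5 per 1.5 mL) treated 24 h, then loaded with 10 µM H2DCFDA for 30 min at 37 °C. Washed twice in PBS and read in FL-1 (530 nm). Percentage of DCF-positive cells determined; mean ± SD of three experiments.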

HL-60 [4] = test: Induction of apoptosis in human HL60 cells assessed as formation of apoptotic bodies at 1 uM after 24 hrs by scanning electron microscopy; format: functional, cell-based
How it was run: (§4)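 HL-60 cells at 2 x 10^5/ml in 10% FCS medium exposed to 0.5 or 1 µM for 6–48 h; DMSO vehicle controls. Cells fixed in 2.5% glutaraldehyde in 0.1 M phosphate (pH 7.2) at 4 °C for 1 h, post-fixed in 1% OsO4 and ethanol-dehydrated. Critical-point dried, gold-coated, and imaged by SEM at 40 kV.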

SiHa [5] = test: Growth inhibition of human SiHa cells at 10 uM by sulforhodamine B assay; format: functional; settings: read-out: GI; how it was run: as §1
HL-60 [6] = test: Induction of apoptosis in human HL60 cells assessed as smoothening of surface at 1 uM after 12 hrs by scanning electron microscopy; format: functional, cell-based; how it was run: as §4
[7] = Growth inhibition of human 502713 cells at 10 uM by sulforhodamine B assay; format: functional; settings: read-out: GI; how it was run: as §1
A549 = test: Growth inhibition of human A549 cells at 10 uM by sulforhodamine B assay; format: functional; settings: read-out: GI; how it was run: as §1
HEp-2 = test: Growth inhibition of human Hep2 cells at 10 uM by sulforhodamine B assay; format: functional; settings: read-out: GI; how it was run: as §1
HL-60 [8] = test: Induction of apoptosis in human HL60 cells assessed as non-viable necrotic cells at 1 uM after 24 hrs using Annexin V-FITC and propidium iodide staining by flow cytometry relative to control; format: functional
How it was run: (§5)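 HL-60 cells (1 x 10^5 per 1.5 mL) treated 24 h, washed twice in PBS and stained in binding buffer with annexin V-FITC and PI. Flow cytometry with FITC in FL-1 (530 nm) and PI in FL-2 (585 nm), using quadrant statistics: lower right taken as apoptotic, upper right as post-apoptotic necrotic. Representative of three independent experiments.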

SiHa [9] = test: Growth inhibition of human SiHa cells after 48 hrs by MTT assay; format: functional, cell-based
HL-60 [10] = test: Growth inhibition of human HL60 cells after 48 hrs by MTT assay; format: functional, cell-based; settings: HL-60, 48 h
HL-60 [11] = test: Induction of apoptosis in human HL60 cells assessed as caspase8 activation using IETD-AFC as substrate at 1 uM after 24 hrs by fluorimetry relative to control; format: functional
How it was run: (§6)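 HL-60 cells (2 x 10^6) treated 24 h, washed and lysed. Caspase-3, -8 and -9 activities in lysates measured fluorometrically with a commercial caspase fluorescent assay kit. Two independent experiments, each in duplicate.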

HL-60 [12] = test: Induction of apoptosis in human HL60 cells assessed as DNA ladder formation at 1 uM after 24 hrs by agarose gel electrophoresis; format: functional, cell-based; how it was run: as §2
HL-60 [13] = test: Induction of NO production in human HL60 cells at 1 uM after 24 hrs using DAF-2DA fluorescent dye based flow cytometric analysis; format: functional, cell-based
How it was run: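 HL-60 cells (1 x 10^5 per 1.5 mL) preloaded 30 min with 10 µM DAF-2-DA before treatment. After 24 h exposure, cells were washed and read by flow cytometry in FL-1 as NO-positive population. Mean ± SD of three independent experiments.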

HL-60 [14] = test: Induction of apoptosis in human HL60 cells assessed as DNA ladder formation at 10 uM after 24 hrs by agarose gel electrophoresis; format: functional, cell-based; how it was run: as §2
HL-60 [15] = test: Induction of apoptosis in human HL60 cells assessed as late apoptotic cells at 1 uM after 24 hrs using Annexin V-FITC and propidium iodide staining by flow cytometry relative to control; format: functional; how it was run: as §5
HL-60 [16] = test: Induction of apoptosis in human HL60 cells assessed as early apoptotic cells at 1 uM after 24 hrs using Annexin V-FITC and propidium iodide staining by flow cytometry relative to control; format: functional; how it was run: as §5
HL-60 [17] = test: Cell cycle arrest in human HL60 cells assessed as accumulation at S phase at 1 uM after 24 hrs using propidium iodide staining by flow cytometry; format: functional, cell-based; how it was run: as §3
OVCAR-5 = test: Growth inhibition of human OVCAR5 cells at 10 uM by sulforhodamine B assay; format: functional; settings: read-out: GI; how it was run: as §1
HL-60 [18] = test: Cell cycle arrest in human HL60 cells assessed as accumulation at G2/M phase at 1 uM after 24 hrs using propidium iodide staining by flow cytometry; format: functional, cell-based; how it was run: as §3
CV-1 = test: Growth inhibition of african green monkey CV1 cells after 48 hrs by MTT assay; format: cell-based; settings: Chlorocebus aethiops, CV-1, 48 h
DU-145 = test: Growth inhibition of human DU145 cells at 10 uM by sulforhodamine B assay; format: functional; settings: read-out: GI; how it was run: as §1
HL-60 [19] = test: Induction of apoptosis in human HL60 cells assessed as caspase3 activation using DEVD-AFC as substrate at 1 uM after 24 hrs by fluorimetry relative to control; format: functional; how it was run: as §6

Which inhibition of growth at 10 µM (SK-N-SH) does the source give for `O=C(Nc1nc2ccc([N+](=O)[O-])cc2s1)c1cccnc1Nc1cc(F)c(F)c(F)c1` here?
Its inhibition of growth at 10 µM is 49%.

And the Activity (HeLa)?
Its Activity is “inactive”.

What about the Activity (HL-60 [1]) of the same compound?
The Activity was “inactive”.

What about the inhibition (HL-60 [2]) of the same compound?
The inhibition was “Active”.

And the Activity (HL-60 [3])?
Its Activity is “inactive”.

And the Activity (HL-60 [4])?
Its Activity is “Active”.

And the inhibition of growth at 10 µM (SiHa [5])?
Its inhibition of growth at 10 µM is 70%.

And the Activity (HL-60 [6])?
The Activity was “Active”.

And the inhibition of growth at 10 µM [7]?
The inhibition of growth at 10 µM was 80%.

What about the inhibition of growth at 10 µM (A549) of the same compound?
The inhibition of growth at 10 µM was 27%.

What about the inhibition of growth at 10 µM (HEp-2) of the same compound?
Its inhibition of growth at 10 µM is 0%.

And the Activity (HL-60 [8])?
The Activity was 47%.

What about the IC50 (SiHa [9]) of the same compound?
Its IC50 is 36 µM.

And the IC50 (HL-60 [10])?
The IC50 was 0.08 µM.

What about the “fold change (FC)” value (HL-60 [11]) of the same compound?
Its value is 2.

And the Activity (HL-60 [12])?
Its Activity is “Active”.

And the Activity (HL-60 [13])?
The Activity was “inactive”.

And the Activity (HL-60 [14])?
Its Activity is “Active”.

What about the Activity (HL-60 [15]) of the same compound?
Its Activity is 8%.

And the Activity (HL-60 [16])?
The Activity was 15%.

And the Activity (HL-60 [17])?
The Activity was “inactive”.

And the inhibition of growth at 10 µM (OVCAR-5)?
Its inhibition of growth at 10 µM is 52%.

And the Activity (HL-60 [18])?
The Activity was “inactive”.

What about the IC50 (CV-1) of the same compound?
Its IC50 is > 100 µM.

And the inhibition of growth at 10 µM (DU-145)?
The inhibition of growth at 10 µM was 39%.

What about the “fold change (FC)” value (HL-60 [19]) of the same compound?
The value was 2.
